Shown are actives, neighbours in structure and some others; about 6.7% of the full set was active somewhere.
CHOP inhibitor = inhibitors of CHOP induction in ER stress response | CHO-K1 CHOP-promoter luciferase, tunicamycin-induced, 15-18 h | 3.8% of 220,000 active | inhibition, % at 10 µM;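 active = compounds that reduced the stress-induced luciferase reporter signal by more than about 70% of percent inhibition, limit read from the data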
NR3A LBD binder = modulates the human NR3A ligand-binding domain | NR3A LBD differential scanning fluorimetry, Tm shift; 0% = protein alone, 100% = glycine-bound protein | Tm shift relative to glycine control, % at 25 µM | 2.5% of 340,000 active;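 active = melting temperature shift of at least 10% of the positive control shift, at one fixed dose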
PREPL inhibitor = inhibitors of human prolyl oligopeptidase-like enzyme PREPL; inhibition, % at 5.96 µM; 0.68% of 320,000 active; recombinant PREPL, fluorescence polarization activity-based probe; Q4J6C6; AID 2751; in the data active = inhibition above about 43%
Target sequence (Q4J6C6 whole entry, looked up): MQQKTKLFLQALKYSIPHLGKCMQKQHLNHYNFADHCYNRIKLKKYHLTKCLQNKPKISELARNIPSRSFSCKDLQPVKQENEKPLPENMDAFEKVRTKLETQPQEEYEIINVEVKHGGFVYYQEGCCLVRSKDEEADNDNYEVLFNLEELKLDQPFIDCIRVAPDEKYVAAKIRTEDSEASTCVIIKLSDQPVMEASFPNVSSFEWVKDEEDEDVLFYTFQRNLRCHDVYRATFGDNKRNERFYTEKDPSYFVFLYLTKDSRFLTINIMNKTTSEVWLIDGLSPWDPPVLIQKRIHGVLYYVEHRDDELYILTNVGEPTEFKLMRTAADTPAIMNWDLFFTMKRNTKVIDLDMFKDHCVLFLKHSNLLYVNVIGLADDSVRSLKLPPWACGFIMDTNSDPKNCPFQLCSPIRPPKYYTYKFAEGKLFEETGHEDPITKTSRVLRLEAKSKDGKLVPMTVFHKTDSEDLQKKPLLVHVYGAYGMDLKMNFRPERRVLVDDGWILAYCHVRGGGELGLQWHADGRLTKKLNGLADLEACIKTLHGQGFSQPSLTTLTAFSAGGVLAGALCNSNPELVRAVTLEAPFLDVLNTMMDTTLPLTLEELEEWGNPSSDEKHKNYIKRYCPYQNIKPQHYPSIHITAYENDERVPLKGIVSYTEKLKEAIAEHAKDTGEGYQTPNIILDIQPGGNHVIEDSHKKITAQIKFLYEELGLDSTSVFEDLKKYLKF
T cruzi repl = T. cruzi replication inhibition. T. cruzi beta-gal in NIH3T3, luminescence, 90 h. inhibition, % (concentration not given with the values). 1.4% of 300,000 active. AID 1885;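 active = mean inhibition across valid replicates above about 55%, limit read from the data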;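 also: signal also drops with host cell toxicity which is not excluded here; higher percent means less beta-gal luminescence so fewer parasites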
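Test system: β-gal T. cruzi (Tulahuen C4) inside NIH/3T3 cells / Quantity: 5,000 cells/well / Measured by: luminescence from GalScreen with 0.05% NP40, read after 60 min / Medium: DMEM plus 2% FBS / Measure: parasite load inhibition, % / Reagent: Tulahuen C4 trypomastigotes, 5000/well / Schedule: co-culture of at least 90 h after 3 h attachment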
CSC inhib = blocks cancer stem cells; 1.1% of 300,000 active; inhibition, % at 7.5 µM; cancer stem cell-like cells viability, luminescence; in the data active = inhibition above about 75%; tested in HMLE shEcad cells
Beta apoptosis = beta cell apoptosis inhibition; INS-1E cytokine-induced death, ATP luminescence, 48 h; percent of positive-control rescue, neutral wells zero; protection from apoptosis, % (no concentration beside the values); 0.8% of 300,000 active; AID 435005;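 active = Every replicate reaches about 75%, or at least half do and their mean reaches it too, limit read from the data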;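 also: higher means more ATP so stronger rescue from cytokine killing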
Hits are given with their value; n = inactive; x = not tested or not shown.

SMILES	CHOP inhibitor	NR3A LBD binder	PREPL inhibitor	T cruzi repl	CSC inhib	Beta apoptosis
Cc1noc(/C=C/c2cccnc2)c1[N+](=O)[O-]	x	n	n	59	n	n
Cc1ccc(CN=c2c([N+](=O)[O-])nn(-c3ccc4c(c3)OCCO4)n2O)cc1	n	13.0	n	n	n	n
Cc1ccc2[nH]c3c(=O)n(CC(=O)Nc4ccccc4N4CCN(C)CC4)ncc3c2c1	x	n	n	n	n	n
CCc1cccc2c(C(=O)CN3C(=O)NC(C)(c4cccc5ccccc45)C3=O)c[nH]c12 (configuration not stated)	n	n	n	66	104	n
Cc1ccc(SC2=C(Sc3ccc(C)cc3)C(=O)c3ccccc3C2=O)cc1	n	n	n	n	78	n
COc1cc(/C=N/NC(=O)c2nnn(-c3nonc3N)c2C(C)C)ccc1OCc1ccccc1	x	35	n	n	n	n
O=C(COC(=O)c1ccccc1NCCO)Nc1cc(C(F)(F)F)ccc1N1CCOCC1	x	n	n	n	n	n
Cc1ccc(OCCCCNC2CCCC(C)C2C)c(C)c1 (configuration not stated)	n	n	n	57	n	n
Cc1cccc(OCC(=O)Nc2ccc3oc(=O)ccc3c2)c1C	x	14	n	n	n	n
C=CCn1c(SCc2cc(C(C)=O)ccc2OCC)nc2ccccc2c1=O	n	n	n	n	n	n
O=C(NCc1ccccc1)c1c[nH]c2ccc(S(=O)(=O)Nc3ccc4c(c3)OCCO4)cc2c1=O	n	12	n	n	n	n
N#Cc1ncc(-c2ccc3c(c2)OCCOCCOCCOCCOCCO3)nc1C#N	106	n	n	n	n	n
Cc1nc(NC(=O)C23CC4CC(CC(C4)C2)C3)sc1Cc1ccc2c(c1)OCO2	n	n	n	65.3	n	101.5
Cc1cc2c(cc1C)C(c1cc(Br)ccc1F)CC(=O)N2 (configuration not stated)	n	n	n	n	172	n
O=C(Nc1nnc(SCC(=O)N2CCCc3ccccc32)s1)c1ccccc1	n	n	n	n	n	n
CCOC(=O)N1CCN(C(=O)c2cc(COc3cccc(C(C)=O)c3)on2)CC1	x	n	n	n	n	x
Cc1cc(C)c(S(=O)(=O)NC2CCN(Cc3ccccc3)CC2)c(C)c1	n	n	n	n	n	n
Cc1cc(C)n(Cc2ccc(Cl)c(Cl)c2)c(=O)c1S(=O)(=O)c1ccccc1	74	n	x	n	x	x
O=C(Nc1ccccc1O)c1ccc(NC(=O)C2CC2)cc1	x	23	n	n	n	n
COc1cc(/C=C2/NC(=O)NC2=O)cc(Br)c1OCc1cccc(C(=O)O)c1	n	n	n	n	n	x
O=C(O)CCCN1C(=O)/C(=C\C(Cl)=C\c2ccccc2)SC1=S	x	n	x	n	79	n
COc1ccc2sc(N(CCN(C)C)C(=O)c3cc(Cl)sc3Cl)nc2c1	n	n	n	n	n	n
COC1=C(Nc2ccccc2)C(=O)c2ccccc2C1=O	n	n	n	n	x	95
CCOC(=O)c1c(O)c2cc(Cl)ccc2n(CC)c1=O	n	n	n	n	n	n
COc1ccc(CCC(=O)Nc2cccc(S(=O)(=O)N3CCCCCC3)c2)cc1OC	x	n	n	x	n	n
SMILES	CHOP inhibitor	NR3A LBD binder	PREPL inhibitor	T cruzi repl	CSC inhib	Beta apoptosis
CCCc1c(C(=O)Nc2ccc(F)cc2F)cnn1-c1ccccc1	n	n	n	x	n	n
O=C(Nc1ccc(N2CCOCC2)cc1)c1ccc(Cl)c(S(=O)(=O)N2CCCCC2)c1	x	n	n	x	x	n
O=C(COc1cccc(C(F)(F)F)c1)N1CCN(c2ccc(O)cc2)CC1	n	n	n	n	78	n
Cc1cc(N/N=C/c2ccc(Cl)cc2)nc(NCc2ccccc2)n1	n	27	n	80	n	n
O=C(O)c1ccc(-c2nc(-c3ccccc3)c(-c3ccccc3)[nH]2)cc1	n	n	n	n	n	n
CCOC(=O)c1c(NC(=O)C2c3ccccc3Oc3ccccc32)sc(C(C)=O)c1C	71	n	n	n	x	x
O=C(CSc1nnc(-c2ccc(F)cc2)o1)c1ccc2c(c1)OCCO2	n	n	n	n	n	n
O=C1OC[C@H](Cc2ccc3c(c2)OCO3)/C1=C\c1ccc2c(c1)OCO2	x	n	n	n	n	n
O=C(NNC(=O)c1ccc(-c2ccc([N+](=O)[O-])cc2)o1)c1ccncc1	x	n	n	x	x	n
Cc1ccoc1C(=O)Nc1ccc(CC(=O)O)cc1	73	n	n	n	n	n
COc1ccc(NS(=O)(=O)c2ccc(Br)cc2)cn1	x	n	n	n	n	n
CCCCOc1ccc(S(=O)(=O)N2CCN(C)CC2)cc1	x	n	n	n	n	x
O=C(NCC(c1cccnc1)N1CCN(c2ccc(F)cc2)CC1)c1ccc(F)cc1 (configuration not stated)	n	n	n	60	n	n
CC(C)c1ccc(/C=N/Nc2ccc(C(=O)O)cc2)cc1	84	n	n	n	n	n
CC(=O)c1ccc(OC(C)C(=O)NCC2(N3CCOCC3)CCCCC2)cc1 (configuration not stated)	x	n	n	x	n	n
COc1ccccc1NS(=O)(=O)c1cccc(C(=O)N2CCN(Cc3ccc4c(c3)OCO4)CC2)c1	x	n	n	n	n	n
CN1CCC(OC(=O)c2ccccc2Cl)CC1	n	n	n	57.8	n	n
O=c1[nH]c(-c2ccccc2)nn1-c1ccc(Br)cc1Br	x	n	n	n	n	n
COCCNC(=O)CSc1cc(-c2ccccc2)c2ccc(OC)cc2n1	n	n	n	n	n	n
O=S(=O)(Nc1nc2ccccc2nc1Nc1cccc(S(=O)(=O)N2CCCCC2)c1)c1ccccc1	74.5	13.0	n	n	124.1	n
Cc1cccc(N=N/C(=C\O)C(=O)c2ccc(Br)cc2)c1	n	n	n	n	n	x
CCN(CC)S(=O)(=O)c1ccc(Cl)c(NC(=O)COc2ccc3c(C)cc(=O)oc3c2)c1	n	n	n	n	n	n
Cc1nc(Nc2ccc(Cl)cc2)c2nnn(Cc3ccccc3)c2n1	96	n	n	n	n	n
CC(=O)Nc1cccc(C(=O)OCC(=O)N2CCC(c3ccccc3)=N2)c1	x	n	n	n	n	n
CC(=O)OC1CCC2C3CCc4cc(O)ccc4C3CCC12C (configuration not stated)	x	n	x	x	x	x
CCN(C[C@H]1N[C@@](Cc2ccccc2)(C(=O)OC)[C@H]2C(=O)N(C)C(=O)[C@@H]12)C(=O)NC(C)C	x	n	n	x	n	n
O=C(O)c1ccc(Nc2cc(Cl)c3nonc3c2[N+](=O)[O-])cc1	n	n	n	n	n	n

Assay outcomes from PubChem BioAssay.
